Assay results published in ChEMBL document CHEMBL1127028, “Thromboxane receptor antagonism combined with thromboxane synthase inhibition. 5. Synthesis and evaluation of enantiomers of 8-[[(4-chlorophenyl)sulfonyl]amino]-4-(3-pyridinylalkyl)octanoic acid” (J Med Chem, 1993).
pIC50: −log10 of the molar value.

Experiments:
Thromboxane-A synthase = molecular target: T1, Thromboxane-A synthase (Homo sapiens, UniProt P24557); assay: In vitro inhibition of thromboxane synthetase in microsomal platelet preparation
T1 sequence (P24557 whole entry): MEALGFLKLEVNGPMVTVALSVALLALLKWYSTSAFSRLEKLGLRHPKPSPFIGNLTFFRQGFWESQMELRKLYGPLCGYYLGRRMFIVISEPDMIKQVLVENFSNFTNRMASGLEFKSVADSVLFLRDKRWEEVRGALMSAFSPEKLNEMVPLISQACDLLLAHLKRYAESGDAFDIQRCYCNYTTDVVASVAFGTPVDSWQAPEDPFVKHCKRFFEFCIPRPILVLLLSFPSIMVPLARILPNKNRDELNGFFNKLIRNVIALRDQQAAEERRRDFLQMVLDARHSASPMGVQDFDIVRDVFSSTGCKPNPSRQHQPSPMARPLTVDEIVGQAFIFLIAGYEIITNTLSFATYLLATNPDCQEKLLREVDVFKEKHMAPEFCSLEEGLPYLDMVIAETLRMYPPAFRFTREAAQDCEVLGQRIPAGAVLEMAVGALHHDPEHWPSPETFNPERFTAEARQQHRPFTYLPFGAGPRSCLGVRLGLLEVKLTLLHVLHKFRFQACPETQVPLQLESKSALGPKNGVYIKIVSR

Homo sapiens [1] = species: Homo sapiens; assay: Inhibition of U 46619-induced Aggregation of human Washed platelets; format: functional
Outline: (§1)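 Human platelets (washed, or platelet-rich plasma) were aggregated with U 46619, a TxA2/PGH2 mimetic. The test agent was titrated against this challenge and reported as an IC50.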

Homo sapiens [2] = species: Homo sapiens; assay: Inhibition of U 46619-induced Aggregation of Human Platelet-rich Plasma; format: functional; outline: as §1
Cavia porcellus [3] = assay: Ex vivo Inhibition of U 46619-induced aggregation of guinea pig platelets at the dose of 3 mg/Kg po per hour expressed as concentration ratio (EC50 of drug/EC50 of control); format: functional
Outline: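 Oral dosing of guinea pigs at 3 mg/kg, blood drawn 1 h later, then ex vivo U 46619-induced platelet aggregation measured. Concentration ratio is EC50 of U 46619 for the treated group over EC50 for vehicle controls (n = 22). 4–6 animals per group; values are mean ± SEM.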

Cavia porcellus [4] = assay: Ex vivo Inhibition of U 46619-induced aggregation of guinea pig platelets at the dose of 10 mg/Kg po per hour expressed as concentration ratio (EC50 of drug/EC50 of control); format: functional
Outline: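 Guinea pigs dosed orally at 10 mg/kg; blood sampled 1 h post-dose and platelet aggregation induced ex vivo with U 46619. Result given as concentration ratio, EC50 of U 46619 in drug-treated animals divided by EC50 in vehicle controls (vehicle n = 22). Groups of 4–6 animals; mean ± SEM.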

Homo sapiens [5] = species: Homo sapiens; assay: Inhibition of U 46619-induced Aggregation of Human Washed Platelets; format: functional; outline: as §1

Structure (SMILES)	pIC50 (Thromboxane-A synthase)	pIC50 (Homo sapiens [1])	pIC50 (Homo sapiens [2])	pIC50 (Homo sapiens [5])	Concentration ratio (Cavia porcellus [3])	Concentration ratio (Cavia porcellus [4])
O=C(O)CCC(CCCCNS(=O)(=O)c1ccc(Cl)cc1)CCCc1cccnc1 (stereo unspecified)			9.41			27
O=C(O)CC[C@H](CCCCNS(=O)(=O)c1ccc(Cl)cc1)CCOc1cccnc1	8.46	8.00	9.49		90	
O=C(O)CC[C@@H](CCCCNS(=O)(=O)c1ccc(Cl)cc1)CCCc1cccnc1	8.35	7.59	9.26			54
O=C(O)CC[C@H](CCCCNS(=O)(=O)c1ccc(Cl)cc1)CCCc1cccnc1	8.30		9.42	7.96		43

More lines, in order of rising pIC50 (Homo sapiens [2]), values ahead:

pIC50 (Thromboxane-A synthase)	pIC50 (Homo sapiens [1])	pIC50 (Homo sapiens [2])	pIC50 (Homo sapiens [5])	Structure (SMILES)	Concentration ratio (Cavia porcellus [3])	Concentration ratio (Cavia porcellus [4])
7.89	8.05	9.28		O=C(O)CC[C@@H](CCCCNS(=O)(=O)c1ccc(Cl)cc1)CCOc1cccnc1	66	
8.59		9.55		O=C(O)CCC(CCCCNS(=O)(=O)c1ccc(Cl)cc1)CCOc1cccnc1 (stereo unspecified)	>100	
